The nature of data set [1]: Pharmacokinetic parameter k2 was determined. It counts as ADME. The essentials:
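First-order rate constant for chemical conversion of the parent nitrosourea to its active alkylating intermediate. Measured in aqueous buffer or human serum at pH 7.4 and 37 °C.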

The test system of data set [2] is P388. Nature of the data set: Mean value for the exposure for P388 to the drug following a variety of treatment schedules at pH 7.4 and 37 degree. Particulars: Mus musculus, read-out: ED50 (the source's name).
The test system of data set [3] is P388. Nature of the data set: Mean value for the exposure for P388 to the drug for a period of 60 min. It counts as functional. Particulars: Mus musculus, P388, 1 h; read-out: ED50 (the source's name). The essentials: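 P388 mouse leukemia cells in log-phase suspension culture (Fischer's medium, 10% horse serum) at 1 × 10^6 cells/mL, exposed at 37 °C, pH 7.4, to graded initial drug concentrations (ethanol/water vehicle, <0.1% ethanol) in duplicate tubes for the stated period. Cells then diluted to 6.6 × 10^4 cells/mL in fresh medium, grown 48 h, Coulter counted; ED50 = dose giving 50% decrease in cell number versus untreated.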

The nature of data set [4]: Carbamoylating activity was determined. In kind it is ADME.
Data set [5] in a line: Alkylating activity was determined. It counts as ADME.

In the case of `O=NN(CCCl)C(=O)NC1CCC(=O)NC1=O` (stereo not given), the k2 in data set [1] is 0.027 min⁻¹. In addition, the EC50 was 6.5 µM in the data set with P388 [2] and 8.1 µM in the data set on P388 [3]. In data set [4], this compound registered a Carbamoylating activity of 24. The compound further showed an Alkylating activity in data set [5] of 360.

In data set [1], `NC(=O)N(CCCl)N=O` registered a k2 of 0.53 min⁻¹. Moreover, the EC50 in the data set on P388 [2] amounted to 5.7 µM; in the data set with P388 [3], 6 µM. In addition, the Carbamoylating activity in data set [4] amounted to 20. For the same compound, in data set [5], the Alkylating activity worked out at 1000.

In data set [1], `O=NN(CCCl)C(=O)NCCCl` [CARMUSTINE] showed a k2 of 0.014 min⁻¹. In addition, the EC50 in the data set with P388 [2] is 6.3 µM; with P388 [3] it was 13.3 µM. In data set [4], the Carbamoylating activity is reported as 70. The Alkylating activity in data set [5] was found to be 260.

As for `O=NN(CCCl)C(=O)N[C@H]1C(O)O[C@H](CO)[C@@H](O)[C@@H]1O` (stereo not given in full) [CHLOROZOTOCIN], the k2 in data set [1] turned out to be 0.033 min⁻¹. For the same compound, the results for the EC50 in the data set with P388 [2] and in the data set with P388 [3] were 11.7 µM and 17 µM, respectively. Also, the Carbamoylating activity in data set [4] was determined as 2. Besides, the Alkylating activity in data set [5] was 450.

In the case of `O=NN(CCCl)C(=O)NC1CCCCC1` [LOMUSTINE], in data set [1], the k2 is 0.013 min⁻¹. Further, the EC50 with P388 [2] was 6.7 µM; in the data set on P388 [3] it was 13 µM. This compound also yielded a Carbamoylating activity in data set [4] of 100. Besides, the Alkylating activity in data set [5] was determined as 100.

The values above are taken from ChEMBL document CHEMBL1122484, “An analysis of 1-(2-chloroethyl)-1-nitrosourea activity at the cellular level” (J Med Chem, 1983).
